# Laboratory results reported in ChEMBL document CHEMBL4350992, “Identification of Diketopiperazine-Containing 2-Anilinobenzamides as Potent Sirtuin 2 (SIRT2)-Selective Inhibitors Targeting the "Selectivity Pocket", Substrate-Binding Site, and NAD+-Binding Site” (J Med Chem, 2019).
# Active and inactive are the calls of the source. No cut-off for these calls is given here.
# Experiments:
# [1] = target: T1, NAD-dependent protein deacetylase sirtuin-2 (Homo sapiens) (UniProt Q8IXJ6); test: Inhibition of human N-terminal His-tagged SIRT2 expressed in Escherichia coli at 10 uM using p53 (Gln-Pro-Lys-Lys(Ac)) (317 to 320 residues) as substrate incubated for 3 hrs measured up to 30 mins by fluorescence assay relative to control
# T1 sequence (whole entry): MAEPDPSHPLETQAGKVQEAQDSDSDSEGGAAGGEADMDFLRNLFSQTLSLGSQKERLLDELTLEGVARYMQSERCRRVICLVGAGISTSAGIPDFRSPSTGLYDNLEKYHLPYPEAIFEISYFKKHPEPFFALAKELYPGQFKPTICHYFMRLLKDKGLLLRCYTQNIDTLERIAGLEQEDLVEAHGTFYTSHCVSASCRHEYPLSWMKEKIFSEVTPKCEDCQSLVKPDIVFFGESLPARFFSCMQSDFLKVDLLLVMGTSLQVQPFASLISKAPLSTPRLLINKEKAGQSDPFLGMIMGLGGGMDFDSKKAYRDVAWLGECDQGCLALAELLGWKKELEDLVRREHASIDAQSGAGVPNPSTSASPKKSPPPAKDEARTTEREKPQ
# [2] = target: T2, NAD-dependent protein deacetylase sirtuin-1 (Homo sapiens) (UniProt Q96EB6); test: Inhibition of human N-terminal His-tagged SIRT1 expressed in Escherichia coli at 50 uM using p53 (Arg-His-Lys-Lys(Ac)) (379 to 382 residues) as substrate incubated for 3 hrs measured up to 30 mins by fluorescence assay relative to control
# T2 sequence (whole entry): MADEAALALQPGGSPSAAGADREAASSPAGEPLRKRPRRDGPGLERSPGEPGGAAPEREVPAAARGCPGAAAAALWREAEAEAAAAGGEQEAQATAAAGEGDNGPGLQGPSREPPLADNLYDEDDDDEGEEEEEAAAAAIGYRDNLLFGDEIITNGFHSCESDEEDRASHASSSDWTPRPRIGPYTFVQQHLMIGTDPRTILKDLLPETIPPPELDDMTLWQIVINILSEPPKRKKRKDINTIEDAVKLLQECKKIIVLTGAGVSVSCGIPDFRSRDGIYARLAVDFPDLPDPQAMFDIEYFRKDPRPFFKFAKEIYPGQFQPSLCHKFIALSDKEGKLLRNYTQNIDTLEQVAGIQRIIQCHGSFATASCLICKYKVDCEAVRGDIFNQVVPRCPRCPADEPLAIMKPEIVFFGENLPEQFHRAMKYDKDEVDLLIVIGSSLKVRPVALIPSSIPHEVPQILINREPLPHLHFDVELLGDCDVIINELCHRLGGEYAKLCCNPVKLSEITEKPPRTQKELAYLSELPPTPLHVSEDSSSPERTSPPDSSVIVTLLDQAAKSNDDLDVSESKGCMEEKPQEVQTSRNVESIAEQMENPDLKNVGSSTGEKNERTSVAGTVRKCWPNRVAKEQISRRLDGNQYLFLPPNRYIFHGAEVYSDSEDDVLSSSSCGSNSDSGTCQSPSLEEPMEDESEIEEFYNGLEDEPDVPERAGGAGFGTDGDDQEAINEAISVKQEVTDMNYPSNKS
# [3] = tested on: MCF7; test: Growth inhibition of human MCF7 cells at 15 uM measured after 72 hrs by AlamarBlue assay; format: functional, cell-based
# Outline: (§1)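 MCF-7 cells in DMEM with 10% FBS were seeded at 1×10³ cells/well. After 24 h at 37°C, 5% CO₂, compound in medium was added at varying concentrations for 72 h. AlamarBlue was then added for 3 h and fluorescence read (ex 540/em 590 nm). Percent growth was calculated from the readings, and GI50 from the dose response. Three independent determinations.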
# [4] = tested on: N2a; test: Induction of neurite outgrowth in mouse Neuro2a cells at 0.2 to 2 uM measured after 24 hrs by microscopic analysis; format: functional, cell-based
# Outline: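 N2a cells were plated at 1×10⁴ cells/mL in DMEM with 10% FBS, then switched to DMEM with 2% FBS for differentiation. Compound was added for 24 or 48 h and morphology scored by microscopy. A cell counted as differentiated if it had ≥1 neurite longer than twice the soma diameter; ≥100 cells were counted per condition. Triplicate experiments, mean ± SD, one-way ANOVA with Dunnett's test.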
# [5] = target: T2, NAD-dependent protein deacetylase sirtuin-1 (Homo sapiens); test: Inhibition of SIRT1 in human MCF7 cells assessed as H3K9Ac expression at 0.1 uM measured after 24 hrs by Western blot analysis relative to H3; format: cell-based
# Outline: (§2)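 MCF-7 cells (5×10⁵ per dish) were treated 24 h, lysed in SDS buffer and protein was quantified by BCA. Equal protein was run on 5–20% SDS-PAGE and transferred to PVDF. Blots were probed for H3K9Ac, H3, acetyl-α-tubulin and α-tubulin, then given HRP secondaries and ECL detection. Acetyl/total ratios came from blot optical density.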
# [6] = target: T1, NAD-dependent protein deacetylase sirtuin-2 (Homo sapiens); test: Inhibition of SIRT2 in human MCF7 cells assessed as accumulation of acetylated-alpha tubulin at 0.1 uM measured after 24 hrs by Western blot analysis relative to alpha-tubulin; format: cell-based; outline: as §2
# [7] = target: T1, NAD-dependent protein deacetylase sirtuin-2 (Homo sapiens); test: Inhibition of human N-terminal His-tagged SIRT2 expressed in Escherichia coli at 50 uM using p53 (Gln-Pro-Lys-Lys(Ac)) (317 to 320 residues) as substrate incubated for 3 hrs measured up to 30 mins by fluorescence assay relative to control
# [8] = target: NAD-dependent protein deacylase sirtuin-5, mitochondrial (Homo sapiens) (UniProt Q9NXA8); test: Inhibition of human N-terminal His-tagged SIRT5 (37 to 310 residues) expressed in Escherichia coli at 100 uM using flour de lys succinyl as substrate incubated for 3 hrs measured up to 30 mins by fluorescence assay relative to control
# NAD-dependent protein deacylase sirtuin-5, mitochondrial (Homo sapiens), sequence (Q9NXA8 37-310 limits assumed): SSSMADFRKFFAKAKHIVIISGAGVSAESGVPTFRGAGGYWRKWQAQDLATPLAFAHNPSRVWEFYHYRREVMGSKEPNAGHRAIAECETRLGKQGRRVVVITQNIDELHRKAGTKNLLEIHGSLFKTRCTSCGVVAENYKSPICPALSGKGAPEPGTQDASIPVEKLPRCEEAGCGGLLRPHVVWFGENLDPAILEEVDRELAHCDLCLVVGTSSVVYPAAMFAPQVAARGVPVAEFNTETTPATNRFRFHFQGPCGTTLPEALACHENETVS
# [9] = tested on: MCF7; test: Growth inhibition of human MCF7 cells at 30 uM measured after 72 hrs by AlamarBlue assay relative to control; format: functional; details: MCF7, 72 h, read-out: GI; outline: as §1
# [10] = target: T3, NAD-dependent protein deacetylase sirtuin-3, mitochondrial (Homo sapiens) (UniProt Q9NTG7); test: Inhibition of human N-terminal His-tagged SIRT3 (102 to 399 residues) expressed in Escherichia coli at 100 uM using p53 (Gln-Pro-Lys-Lys(Ac)) (317 to 320 residues) as substrate incubated for 3 hrs measured up to 30 mins by fluorescence assay relative to control
# T3 sequence (whole entry): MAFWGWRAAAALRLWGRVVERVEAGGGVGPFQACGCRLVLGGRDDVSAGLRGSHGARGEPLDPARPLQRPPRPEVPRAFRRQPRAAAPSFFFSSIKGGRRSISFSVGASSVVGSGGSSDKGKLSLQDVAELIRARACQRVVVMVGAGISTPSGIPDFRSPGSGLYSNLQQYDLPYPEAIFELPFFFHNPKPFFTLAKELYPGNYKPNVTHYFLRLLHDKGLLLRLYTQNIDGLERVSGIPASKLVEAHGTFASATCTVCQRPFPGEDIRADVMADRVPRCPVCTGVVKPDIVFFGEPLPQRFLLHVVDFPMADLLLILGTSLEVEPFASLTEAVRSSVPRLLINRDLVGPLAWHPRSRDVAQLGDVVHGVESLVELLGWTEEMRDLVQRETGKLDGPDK
# [11] = target: T2, NAD-dependent protein deacetylase sirtuin-1 (Homo sapiens); test: Inhibition of human N-terminal His-tagged SIRT1 expressed in Escherichia coli at 100 uM using p53 (Arg-His-Lys-Lys(Ac)) (379 to 382 residues) as substrate incubated for 3 hrs measured up to 30 mins by fluorescence assay relative to control
# [12] = tested on: MCF7; test: Growth inhibition of human MCF7 cells measured after 72 hrs by AlamarBlue assay; format: functional; details: MCF7, 72 h; outline: as §1
SMILES,inhibition [1] [%],inhibition [2] [%],also measured
NC(=O)c1ccccc1Nc1cccc(OCCc2ccc3ccccc3c2)c1,75,7,
CC(C)(C)OC(=O)NCCCCNC(=O)CNC(=O)c1ccccc1Nc1cccc(OCCc2ccccc2)c1,83,23,
O=C(O)c1ccccc1Nc1cccc(OCCc2ccccc2)c1,12,2.5,
CCCCCCCCCCCCCC(=S)NCCCC[C@H](NC(=O)OCc1ccccc1)C(=O)Nc1ccccc1,,,growth inhibition (GI) [3]: Active; Activity [4]: Active
C#CCNC(=O)c1ccccc1Nc1cccc(OCCc2ccccc2)c1,77,12,
Cc1cc(C)nc(SCC(=O)Oc2cccc(Nc3ccccc3C(N)=O)c2)n1,26,7,
O=C(NCc1ccccc1)c1ccccc1Nc1cccc(OCCc2ccccc2)c1,70,12,
O=C(NOC1CCCCO1)c1ccccc1Nc1cccc(OCCc2ccccc2)c1 (stereo not drawn),54,8,
O=C(CCCCCCC(=O)Nc1ccccc1)NO,,,fold change (FC) [5]: 1.3; fold change (FC) [6]: 1.61
CN(C)CCNC(=O)c1ccccc1Nc1cccc(OCCc2ccccc2)c1,59,18,inhibition [7]: 74%
CC(C)(C)OC(=O)NCCCNC(=O)c1ccccc1Nc1cccc(OCCc2ccccc2)c1,57,4,
O=C(Nc1ccccc1)c1ccccc1Nc1cccc(OCCc2ccccc2)c1,44,9,
O=C(NCCc1ccccc1)c1ccccc1Nc1cccc(OCCc2ccccc2)c1,46,5,
O=C(c1ccccc1Nc1cccc(OCCc2ccccc2)c1)N1CCOCC1,71,4,
NC(=O)c1ccccc1Nc1cccc(OCCc2ccccc2)c1,90,12,inhibition [8]: 8%; inhibition of growth at 30 µM [9]: 30%; inhibition [10]: 17%; inhibition [11]: 17%; Activity [4]: Active
C[C@H](NC(=O)[C@H](CCCCNC(=S)CNC(=O)c1ccccc1Nc1cccc(OCCc2ccccc2)c1)NC(=O)OCc1ccccc1)C(N)=O,,,GI50 [12]: 8.43 µM; Activity [4]: Active
O=C(NC1CCCCC1)c1ccccc1Nc1cccc(OCCc2ccccc2)c1,28,15,

SMILES,inhibition [1] [%],inhibition [2] [%],also measured
NC(=O)Cc1ccccc1Nc1cccc(OCCc2ccccc2)c1,68,19,
C[C@H](NC(=O)c1ccccc1Nc1cccc(OCCc2ccccc2)c1)C(N)=O,81,15,
O=C(O)CNC(=O)c1ccccc1Nc1cccc(OCCc2ccccc2)c1,50,8,
O=C(NCCO)c1ccccc1Nc1cccc(OCCc2ccccc2)c1,76,12,
O=C(NO)c1ccccc1Nc1cccc(OCCc2ccccc2)c1,68,13,
CONC(=O)c1ccccc1Nc1cccc(OCCc2ccccc2)c1,63,6,
NC(=O)CNC(=O)c1ccccc1Nc1cccc(OCCc2ccccc2)c1,85,10,
CC(C)CCNC(=O)c1ccccc1Nc1cccc(OCCc2ccccc2)c1,45,8,inhibition [7]: 70%
CC(C)(C)OC(=O)NCCNC(=O)c1ccccc1Nc1cccc(OCCc2ccccc2)c1,77,11,
CCCNC(=O)c1ccccc1Nc1cccc(OCCc2ccccc2)c1,58,8,
CCCCCNC(=O)c1ccccc1Nc1cccc(OCCc2ccccc2)c1,50,9,
CCCCNC(=O)c1ccccc1Nc1cccc(OCCc2ccccc2)c1,57,2,
O=C(NC1CCN(Cc2ccccc2)CC1)c1ccccc1Nc1cccc(OCCc2ccccc2)c1,56,8,
COC(=O)CNC(=O)c1ccccc1Nc1cccc(OCCc2ccccc2)c1,72,17,
CC(C)(C)OC(=O)NCCCCCNC(=O)CNC(=O)c1ccccc1Nc1cccc(OCCc2ccccc2)c1,83,14,
CCN(CC)C(=O)c1ccccc1Nc1cccc(OCCc2ccccc2)c1,61,11,
